The subject of one test is iCP over sCP. Kind of test: Selectivity index, mean iCP percent degraded over sCP percent degraded. Format: biochemical.
In test [1] the target is iCP-PA28-activated complex (Homo sapiens, UniProt P28062). Kind of test: LC-MS hydrolysis of dialanine substrates by iCP-PA28-activated complex. Format: biochemical. Conditions: 25 µM substrate, iCP + 7.5X PA28, 4 hours, triplicate, Fig. 3B. In outline: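 Purified human iCP, activated with PA28, incubated with 25 μM test substrate for 4 hours. Each substrate is a modified recognition sequence joined to a constant dialanine cargo, with expected cleavage at the amide bond between them. Products analysed by LC-MS as percent degraded. Triplicate, mean ± standard deviation. Singly modified substrates compared with the unmodified-sequence dialanine control by t-test.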

Square brackets hold non-standard residues; d marks the D form. Peptide text beside a SMILES is read from it. 2Nal = N[C@@H](Cc1ccc2ccccc2c1)C(=O)O

On to “morph-Ala-Orn-(Met?O2)-Trp(7,Me) [mAO(Met=O2) W(7,Me)]”, for which the “Increase of substrate selectivity for the iCP compared with the ATMW scaffold” value in the test with iCP over sCP (ratio of selectivity indices, analogue vs ATMWAA) is “about 3 fold”.

Consider `CSCC[C@H](NC(=O)[C@@H](NC(=O)[C@H](C)N)[C@@H](C)O)C(=O)N[C@@H](Cc1ccc2ccccc2c1)C(=O)N[C@@H](C)C(=O)N[C@@H](C)C(N)=O` [ATM(2-Nal)] (H-ATM[2Nal]AA-NH2), for which the “Hydrolysis by iCP-PA28-activated complex compared with control ATMWAA” value in test [1] was “hydrolyzed well by the iCP”. Further, the “Isoform selectivity for the iCP” value in the test on iCP over sCP (Fig. 3C conditions) is listed as “not isoform selective”.

For the origin of these results see article PMC12235443 (RSC Chemical Biology, 2025).
